Calls of active or inactive are those of the source. No cut-off for these calls is given here.

For assay [1], the system named is Huh-7.5.1. The experiment in a line: Inhibition of Histone acetyltransferase in human Huh7.5.1 cells infected with hepatitis C virus assessed as effect on viral load. It counts as cell-based.
Assay [2] deals with Mus musculus. The experiment in a line: Reduction of liver fibrosis in DEN/CDAHFD-induced NASH C57BL/6 mouse model assessed as decrease in Acta2 gene expression at 50 mg/kg, IP for 5 days a week by qRT-PCR analysis. The settings on record: time 5.0 day. The assay is classed as functional, organism-based. The method in brief: (§1)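 DEN (35 mg/kg IP, day 15)/CDAHFD-fed male C57BL/6 mice were dosed IP 5 days/week from 12 weeks of age in 10% hydroxypropyl-β-cyclodextrin, or given vehicle. Livers were taken at 30 weeks and hepatic fibrotic and inflammatory gene expression was quantified by qRT-PCR, n=3 per group; means±SD, unpaired t-test.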
(In general: Real-time PCR tracks product formation cycle by cycle.)

Assay [3] deals with Mus musculus. Description: Reduction of liver weight in DEN/CDAHFD-induced NASH C57BL/6 mouse model at 50 mg/kg, IP for 5 days a week. It counts as functional, organism-based. As to conditions: time 5.0 day. In short, it runs like this:
(§2)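 Male C57BL/6 mice, single IP diethylnitrosamine 35 mg/kg on day 15. From 6 weeks of age fed CDAHFD (60 kcal% fat, 0.1% methionine). From 12 weeks, randomised to IP dosing 5 days/week, drug in 10% (2-hydroxypropyl)-β-cyclodextrin or vehicle alone. Livers harvested at 30 weeks; body weight, liver weight and tumour nodule counts recorded (n=8 per group), with H&E and Sirius red sections; means±SEM, unpaired t-test.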

Assay [4] deals with Mus musculus. The experiment in a line: Antitumor activity in DEN/CDAHFD-induced NASH C57BL/6 mouse model assessed as decrease in number of tumor at 50 mg/kg, IP for 5 days a week. As to conditions: time 5.0 day. It counts as functional, organism-based. The method in brief:
as §2

Assay [5] concerns Mus musculus. The experiment in a line: Reduction of liver fibrosis in DEN/CDAHFD-induced NASH C57BL/6 mouse model assessed as decrease in Tgf gene expression at 50 mg/kg, IP for 5 days a week by qRT-PCR analysis. The settings on record: time 5.0 day. It counts as functional, organism-based. In short, it runs like this: as §1
Assay [6] deals with Mus musculus. Description: Decrease in EPCAM gene expression in DEN/CDAHFD-induced NASH C57BL/6 mouse model at 50 mg/kg, IP for 5 days a week by CHIP-qPCR assay. The assay is classed as functional, organism-based. As to conditions: time 5.0 day. In short, it runs like this:
(§3)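 ChIP-qPCR on livers of control, DEN/CDAHFD and treated DEN/CDAHFD mice (IP 5 days/week from week 12, harvest at 30 weeks) measured BRD4 recruitment to promoter-enhancer regions of the named genes, using BRD4 antibody against an IgG control. Groups were compared by Mann-Whitney U test.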

Assay [7] concerns Mus musculus. Description: Antitumor activity in DEN/CDAHFD-induced NASH C57BL/6 mouse model assessed as decrease in tumor nodules at 50 mg/kg, IP for 5 days a week by hematoxylin and eosin staining based microscopic analysis. It counts as functional, organism-based. As to conditions: time 5.0 day. In short, it runs like this: as §2
For assay [8], the system named is Mus musculus. Description: Effect on c-Myc expression in DEN/CDAHFD-induced NASH C57BL/6 mouse model at 50 mg/kg, IP for 5 days a week by Western blot analysis. The assay is classed as functional, organism-based. As to conditions: time 5.0 day. The method in brief:
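Liver lysates from control/PBS, vehicle and treated DEN/CDAHFD mice (n=3 each; 30 weeks; IP 5 days/week in 10% hydroxypropyl-β-cyclodextrin) were probed by western blot for c-Myc. Blots from six animals were quantified by densitometry and compared by unpaired t-test.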
A general note: Immunoblotting shows a protein as a band on a membrane.

In assay [9] the test system is Mus musculus. Description: Reduction of liver fibrosis in DEN/CDAHFD-induced NASH C57BL/6 mouse model assessed as decrease in Col1A gene expression at 50 mg/kg, IP for 5 days a week by qRT-PCR analysis. The assay is classed as functional, organism-based. The settings on record: time 5.0 day. The method in brief: as §1
Assay [10] has as its system Mus musculus. Description: Effect on body weight in DEN/CDAHFD-induced NASH C57BL/6 mouse model at 50 mg/kg, IP for 5 days a week. The assay is classed as functional, organism-based. The settings on record: time 5.0 day. In short, it runs like this: as §2
Assay [11] deals with Mus musculus. The experiment in a line: Decrease in SOX9 gene expression in DEN/CDAHFD-induced NASH C57BL/6 mouse model at 50 mg/kg, IP for 5 days a week by CHIP-qPCR assay. The assay is classed as functional, organism-based. As to conditions: time 5.0 day. In short, it runs like this: as §3
Assay [12] concerns Mus musculus. Description: Antitumor activity in DEN/CDAHFD-induced NASH C57BL/6 mouse model assessed as decrease in tumor nodules at 50 mg/kg, IP for 5 days a week by sirus red staining based microscopic analysis. It counts as functional, organism-based. As to conditions: time 5.0 day. In short, it runs like this: as §2
The test system of assay [13] is Mus musculus. The experiment in a line: Reduction of liver fibrosis in DEN/CDAHFD-induced NASH C57BL/6 mouse model assessed as decrease in collagen proportional area at 50 mg/kg, IP for 5 days a week. The assay is classed as functional, organism-based. The settings on record: time 5.0 day. The method in brief:
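Fibrosis was scored as collagen proportional area by quantitative digital analysis of whole-scanned Sirius red-stained liver sections. Sections came from DEN/CDAHFD male C57BL/6 mice harvested at 30 weeks after IP dosing 5 days/week from week 12 (cyclodextrin vehicle), n=3 per group; means±SD.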

Assay [14] concerns Mus musculus. The experiment in a line: Reduction of liver inflammation in DEN/CDAHFD-induced NASH C57BL/6 mouse model assessed as decrease in Ccl2 gene expression at 50 mg/kg, IP for 5 days a week by qRT-PCR analysis. It counts as functional, organism-based. As to conditions: time 5.0 day. In short, it runs like this:
as §1

The test system of assay [15] is Mus musculus. The experiment in a line: Decrease in NFkappaB2 gene expression in DEN/CDAHFD-induced NASH C57BL/6 mouse model at 50 mg/kg, IP for 5 days a week by CHIP-qPCR assay. It counts as functional, organism-based. The settings on record: time 5.0 day. The method in brief: as §3
Assay [16] has as its system Mus musculus. Description: Reduction of liver inflammation in DEN/CDAHFD-induced NASH C57BL/6 mouse model assessed as decrease in TNFa gene expression at 50 mg/kg, IP for 5 days a week by qRT-PCR analysis. As to conditions: time 5.0 day. The assay is classed as functional, organism-based. The method in brief: as §1
The subject of assay [17] is Mus musculus. The experiment in a line: Decrease in KRT7 gene expression in DEN/CDAHFD-induced NASH C57BL/6 mouse model at 50 mg/kg, IP for 5 days a week by CHIP-qPCR assay. It counts as functional, organism-based. The settings on record: time 5.0 day. In short, it runs like this: as §3
Assay [18] has as its system Huh-7.5.1. The experiment in a line: Inhibition of Histone acetyltransferase in human Huh7.5.1 cells assessed as hepatitis C virus-induced EGF mRNA level measured after 72 hrs. It counts as cell-based. In short, it runs like this:
(§4)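 Huh7.5.1 cells differentiated with dimethyl sulfoxide, then infected with HCV until they expressed the poor-prognosis status of the prognostic liver signature. Infected cells were then incubated with chromatin modifier/reader inhibitors. Concentrations were chosen as non-toxic from MTT viability tests on non-infected differentiated cells at 72 h (n=3, viability relative to untreated cells).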

Assay [19] has as its system Huh-7.5.1. The experiment in a line: Inhibition of Histone acetyltransferase in human Huh7.5.1 cells assessed as hepatitis C virus-induced NFkappaB mRNA level measured after 72 hrs. It counts as cell-based. The method in brief:
as §4

As for `CC1=NN(c2ccc(C(=O)O)cc2)C(=O)/C1=C\c1ccc(-c2cc(C)c(C)cc2[N+](=O)[O-])o1`, in the assay on Huh-7.5.1 [1], the inhibition result was “inactive”.

Turning to `Cc1sc2c(c1C)C(c1ccc(Cl)cc1)=N[C@@H](CC(=O)OC(C)(C)C)c1nnc(C)n1-2`, the inhibition entry in the assay with Mus musculus [2], in the assay on Mus musculus [3], in the assay on Mus musculus [4], in the assay with Mus musculus [5], with Mus musculus [6] and with Mus musculus [7] was “Active” in each case. Besides, the inhibition result in the assay on Mus musculus [9], with Mus musculus [11], in the assay on Mus musculus [12], in the assay on Mus musculus [13], in the assay with Mus musculus [14] and in the assay with Mus musculus [15] was “Active” throughout. Also, the inhibition entry in the assay with Mus musculus [16] and in the assay with Mus musculus [17] was “Active” each time. Moreover, the result with Mus musculus [8] and with Mus musculus [10] was inactive.

In the case of `COc1cc(/C=C/c2cc(/C=C/c3ccc(O)c(OC)c3)n(-c3ccc(C(=O)O)cc3)n2)ccc1O`, the inhibition result in the assay with Huh-7.5.1 [18] and with Huh-7.5.1 [19] was “Active” each time. Further, the inhibition result in the assay with Huh-7.5.1 [1] is “inactive”.

The values above are taken from ChEMBL document CHEMBL5712089, “Targeting clinical epigenetic reprogramming for chemoprevention of metabolic and viral hepatocellular carcinoma” (Gut, 2021).
